High-throughput results: PubChem BioAssay, several laboratories
CSC inhib: cancer stem cell viability inhibitors, primary screen, luminescence | inhibition, % at 7.5 µM | cancer stem cell-like cells viability | 300,000 tested, 1.1% active; in the data active means inhibition above about 75%; inconclusive means no clear call, values can overlap the other calls; tested in HMLE shEcad cells
Beta apoptosis: inhibitors of cytokine-induced beta cell apoptosis, primary screen, luminescence | 300,000 tested, 0.8% active | AID 435005, 2010 | INS-1E cytokine-induced death, ATP luminescence, 48 h; percent of positive-control rescue, neutral wells zero | protection from apoptosis, % (test concentration not listed);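 active means Every replicate reaches about 75%, or at least half do and their mean reaches it too, limit read from the data; inconclusive means At least half of replicates reach the limit but their mean does not; inactive means Under half of replicates reach the limit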;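 further: 0% = cytokine-treated negative control wells and 100% = positive control rescue; higher means more ATP so stronger rescue from cytokine killing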
SKKanGAS inh: S. pyogenes SKKanGAS growth inhibitors in kanamycin, primary screen, streptokinase expression inhibitor project, SKKanGAS strain, BacTiter-Glo luminescence. 6 h. inhibition, % at 7.5 µM. 300,000 tested, 1.3% active. AID 1662, 2009;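 active means mean replicate score, as percent of positive control median, at least 50; inconclusive means mean below 50 but one replicate at or above 50; inactive means mean and every replicate below 50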;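 further: strain carries kanamycin resistance gene driven by streptokinase promoter and grows in 40 µg/ml kanamycin; loss of luminescence reflects streptokinase promoter inhibition or plain growth inhibition; 0% = median of DMSO wells and 100% = positive control at its reference dose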
T cruzi repl: inhibitors of intracellular T. cruzi growth, primary screen, luminescence, NIH3T3 host cells; 300,000 tested, 1.4% active; T. cruzi beta-gal in NIH3T3, 90 h; inhibition, % (test concentration not listed);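 active means mean inhibition across valid replicates above about 55%, limit read from the data; inconclusive means mean below that limit but half or more replicates reach it; inactive means mean below it, under half of replicates reach it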;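 further: signal also drops with host cell toxicity which is not excluded here; 0% = plate median of DMSO wells and 100% = zero luminescence signal; higher percent means less beta-gal luminescence so fewer parasites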
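assay system = mouse NIH/3T3 fibroblasts infected with β-gal-expressing T. cruzi Tulahuen C4 | input = 5,000 NIH/3T3 host cells per well | buffer or medium = DMEM plus 2% FBS | timing = 3 h host attachment, then at least 90 h co-culture | measured by = GalScreen luminescence, 60 min | evaluation = luminescence reflecting intracellular parasite burden, expressed as percent inhibition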
Lmaj promast: Leishmania major promastigote growth inhibition, primary screen; inhibition, % at 10 µM; AID 1063, 2008; 200,000 tested, 9% active; Leishmania major promastigotes, resazurin fluorescence viability; in the data active means inhibition above about 50%;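 further: promastigotes grown with compound for 44 hours at 28 °C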
Mdm2 MdmX PPI: inhibitors of human Mdm2-MdmX association, primary screen, cell-based, luminescence, split luciferase, SaOS-2, uHTS. inhibition, % at 8 µM. 330,000 tested, 3% active. Protein Mdm4 (Homo sapiens) + E3 ubiquitin-protein ligase Mdm2 (Homo sapiens), …. SaOS-2 split-luciferase Mdm2/MdmX complementation;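 active means inhibition of at least 50% at 8 µM in the primary screen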
Target sequence (O15151 whole entry, looked up): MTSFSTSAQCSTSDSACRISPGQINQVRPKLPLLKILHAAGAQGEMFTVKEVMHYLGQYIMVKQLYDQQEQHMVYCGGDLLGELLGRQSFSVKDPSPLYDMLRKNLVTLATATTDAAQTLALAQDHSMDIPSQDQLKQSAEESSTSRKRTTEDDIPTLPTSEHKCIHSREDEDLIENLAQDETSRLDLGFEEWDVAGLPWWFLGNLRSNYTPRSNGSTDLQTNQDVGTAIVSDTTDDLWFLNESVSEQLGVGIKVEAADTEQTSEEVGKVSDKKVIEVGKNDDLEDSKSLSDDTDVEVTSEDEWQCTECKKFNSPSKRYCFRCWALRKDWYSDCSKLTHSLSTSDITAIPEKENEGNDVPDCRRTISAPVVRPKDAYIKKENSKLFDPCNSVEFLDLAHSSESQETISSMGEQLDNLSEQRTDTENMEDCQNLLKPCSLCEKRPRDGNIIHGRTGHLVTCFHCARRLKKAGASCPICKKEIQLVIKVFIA
Target sequence (Q00987 whole entry, looked up): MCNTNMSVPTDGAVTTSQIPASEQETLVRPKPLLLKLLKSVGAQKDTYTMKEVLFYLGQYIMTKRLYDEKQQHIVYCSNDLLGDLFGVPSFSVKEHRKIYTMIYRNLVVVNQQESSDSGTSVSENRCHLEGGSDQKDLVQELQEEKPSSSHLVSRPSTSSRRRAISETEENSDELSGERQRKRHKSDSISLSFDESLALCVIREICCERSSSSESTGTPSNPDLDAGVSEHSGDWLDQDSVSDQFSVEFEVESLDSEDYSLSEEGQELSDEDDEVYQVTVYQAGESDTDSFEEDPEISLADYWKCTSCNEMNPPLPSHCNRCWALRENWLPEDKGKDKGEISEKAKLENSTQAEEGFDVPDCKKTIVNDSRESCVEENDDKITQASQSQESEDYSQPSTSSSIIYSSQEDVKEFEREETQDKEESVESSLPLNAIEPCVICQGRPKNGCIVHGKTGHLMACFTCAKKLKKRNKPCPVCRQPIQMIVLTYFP
Starred values were filed as active, the others as inactive; ? = inconclusive; · = no result shown. The list is not random: actives were taken first. Their share in the collection is about 9.4%.

SMILES	CSC inhib	Beta apoptosis	SKKanGAS inh	T cruzi repl	Lmaj promast	Mdm2 MdmX PPI
Cn1nc(-c2ccc(Cl)cc2)c2cc(C(=O)NCCN3CCOCC3)sc21	47.3	3.9	-4.2	2.3	13.0	11.8
CCN(CC)C(=O)CSc1nnc2nnc3cc(Cl)ccc3n12	17.9	-9.1	14.6	58.9*	·	-7.5
COc1ccccc1NS(=O)(=O)c1ccc(C)c(NC(=O)C2CCCO2)c1 (stereo not given)	-4.3	-4.0	·	·	·	18.6
COc1ccc(-c2csc(NC3=NCCCCC3)n2)cc1	21.5	0.0	7.8	-14.9	88.5*	-27.7
COc1ccc(CNCCc2ccc(Cl)cc2)cc1OCc1ccccc1	45.0	39.7	2.3	70.1*	96.2*	37.6
CC1=C(C(=O)OCc2ccc3c(c2)OCO3)C(c2ccccc2OCc2ccccc2)NC(=O)N1 (stereo not given)	19.3	-1.3	14.1	42.5	99.0*	32.9
CCOC(=O)C1(Cc2cccc(F)c2)CCN(Cc2cn(CC)nc2C)CC1	17.3	-4.8	4.1	4.4	70.9*	5.1
CC(=O)c1ccc(NC(=O)C2C3C=CC(C3=C(c3ccccc3)c3ccccc3)C2C(=O)O)cc1 (stereo not given)	55.6	-9.8	47.1	11.1	51.9*	12.7
COc1ccc(NC(=O)c2ccc(COc3ccc(C)cc3)o2)cc1	-5.0	0.9	-12.5	-6.7	-6.1	-13.5
Cn1cc(/C=N/Nc2ccccc2)c2ccccc21	-7.0	-0.8	5.5	7.2	63.2*	-0.6
CN(C)S(=O)(=O)c1cccc(NC(=O)CNC2CCCCC2)c1	9.3	-2.4	-8.2	-8.5	·	14.4
CCCOc1ccc(OCCN2CCCC(C)C2)cc1 (stereo not given)	29.5	·	-3.1	15.5	95.7*	18.6
COc1ccc(-c2ccc(=O)n(CC(=O)N3CCN(c4ccccc4OC)CC3)n2)cc1	·	·	·	·	92.3*	·
Cc1cc(C)c2[nH]c(=O)c(CN(Cc3ccc4c(c3)OCO4)Cc3nnnn3C3CCCC3)cc2c1	11.2	-15.0	9.8	71.2*	88.1*	4.0
CCCCNCCCCOc1ccccc1	6.1	-7.0	1.1	4.4	87.9*	1.8
CCc1cc(CNC(=O)c2ccc3nc(Cc4ccc(OC)c(OC)c4)oc3c2)on1	-9.2	107.2*	-5.6	-7.9	·	15.5
Cc1ccc(C)c(-c2csc(NC(=O)C3=COCCO3)n2)c1	·	76.7*	6.3	53.5	·	2.0
Cc1ccccc1Nc1ncnc(N)n1	-8.4	-6.7	1.1	-4.9	-8.4	19.9
COc1ccc(-c2noc(Cn3cc(S(=O)(=O)N4CCCC4)ccc3=O)n2)cc1	·	-1.4	·	·	·	-2.4
CC(=O)c1nn(-c2ccccc2)cc1C(=O)c1cccc(Br)c1	-11.0	-10.2	-8.3	-13.9	-4.8	15.5
Cc1ccccc1-c1cc(C(=O)Nc2sc(C)c(C)c2C(N)=O)c2ccccc2n1	·	92.9*	47.0	19.0	19.3	30.1
Cc1cc2cc(CN(Cc3cccs3)C(=S)NCC3CCCO3)c(=O)[nH]c2cc1C (stereo not given)	-8.3	-1.7	13.2	23.2	96.4*	-3.3
O=[N+]([O-])c1cc(-c2nc3nc4ccccc4nc3n2CCc2ccccc2)cc([N+](=O)[O-])c1	12.8	-5.4	4.8	55.5*	60.7*	-0.5
CCCCCc1c(C)nc(Nc2ccccc2)[nH]c1=O	6.0	12.8	2.4	-2.6	12.6	-21.1
COC(=O)c1c(NC(=O)COC(=O)c2ccccc2O)sc2c1CCCCC2	7.9	2.2	1.5	2.2	6.0	30.1
SMILES	CSC inhib	Beta apoptosis	SKKanGAS inh	T cruzi repl	Lmaj promast	Mdm2 MdmX PPI
COc1ccc(N2CCN(C(=O)c3cc(-c4ccc(F)cc4)[nH]c3C)CC2)cc1	3.4	4.0	13.1	7.0	·	31.7
COC(=O)CN(c1nc(C)c(Br)c(OC)n1)S(=O)(=O)c1ccc(C)cc1	9.1	-0.1	25.4	16.0	87.9*	-1.8
CCOc1ccc(/C=N/NC(=O)Cc2cccs2)cc1	-5.0	-4.1	33.9	-1.0	·	-22.2
Cc1cc(C)n(-c2nc(-n3nc(C)cc3C)c3c4c(sc3n2)COC(C)(C)C4)n1	-14.2	0.9	5.8	20.8	4.8	31.6
COc1cc(/C=N/n2c(-c3ccc4c(c3)NC(=O)CO4)csc2=Nc2cccc(C)c2)ccc1O	19.1	1.9	29.2	3.6	91.6*	43.7
C=CCn1c(SC(C)C#N)nc2sc(CC)cc2c1=O (stereo not given)	26.2	1.8	13.9	4.3	1.6	25.8
CN(C)CCCNc1nc(-c2ccccc2)nc2ccccc12	1.9	1.2	2.2	21.9	·	9.9
Cc1cc(C)cc(NC(=S)NC2CC3CCCC(C2)N3C2CC2)c1 (stereo not given)	9.1	-3.8	-6.9	-21.8	55.0*	9.2
CCOc1ccc(C(=O)NC2CC(C)(C)NC(C)(C)C2)cc1	-8.6	-4.1	-4.3	-0.6	·	2.8
CCOc1ccc(C(=O)CCN2CCCCCC2)cc1	2.1	·	-2.4	9.0	100.2*	29.0
COc1ccccc1CCNC(=O)c1ccc(Br)s1	0.4	9.6	1.5	8.4	·	-23.7
COc1ccc(N2CCN(Cc3nc4scc(-c5ccccc5)c4c(=O)[nH]3)CC2)cc1	14.3	2.6	25.7	6.8	61.6*	12.0
Cc1cc(C)n(-c2nc(NCCC(C)C)c3c4c(sc3n2)COC(C)(C)C4)n1	·	·	64.5*	75.7*	70.9*	·
Cc1ccc(CNC(=O)CCCn2nc(C)n3ccnc3c2=O)cc1	-10.4	0.6	-1.0	7.4	·	8.5
c1ccc(Nc2ccc3c4c(cccc24)CC3)cc1	11.8	2.0	23.2	64.5*	1.1	33.7
Cc1nn(CC(=O)Nc2ccc3nc4n(c(=O)c3c2)CCCC4)c(C)c1[N+](=O)[O-]	8.1	2.5	-5.1	-11.9	·	4.7
O=C(CN(Cc1ccccc1)S(=O)(=O)c1ccc(Br)cc1)NCc1ccco1	13.4	11.7	3.6	37.5	99.9*	6.5
COC(=O)C1=CN(Cc2ccc(OC)cc2)C=C(C(=O)OC)C1c1cccs1	2.9	-6.9	0.7	30.5	100.2*	12.3
Fc1ccc(N2CCN(c3nc(CN4CCOCC4)nc4scc(-c5ccccc5)c34)CC2)cc1	-3.7	9.1	-3.1	52.7	66.9*	-5.1
O=[N+]([O-])c1cccc(/C=N/Nc2nc(NCc3ccccc3)nc(N3CCOCC3)n2)c1O	41.8	11.6	15.0	41.0	98.6*	21.7
Cc1noc(C)c1COC(=O)C1CCN(S(=O)(=O)c2c(Cl)cccc2Cl)CC1	-9.9	-3.5	0.4	-5.8	·	-2.4
